Data published in ChEMBL document CHEMBL5543089, “Discovery of a novel, highly potent EZH2 PROTAC degrader for targeting non-canonical oncogenic functions of EZH2” (Eur J Med Chem, 2024).
The source made the active and inactive calls. The calls are words filed in the database; no cut-off is given here.

Experiments:
[1] = biological target: T1, von Hippel-Lindau disease tumor suppressor/Histone-lysine N-methyltransferase EZH2 (Homo sapiens, UniProt Q15910+P40337); assay: PROTAC activity at VHL/EZH2 degradation in hMLLr AML cell line EOL1 cells assessed as protein degradation measured after 24 hrs by Western blot analysis; assay type: cell-based
How it was run: (§1)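 Cells were seeded at 0.5–2 million per well and treated for 24 h, or for the stated times at 300 nM in the time course. Lysis was in RIPA with protease inhibitors; ~10 μg protein was run on SDS-PAGE and blotted to PVDF. Detection used fluorescent immunoblotting for EZH2, EED and SUZ12, with β-actin as loading control. Blots are representative of two biological experiments.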
Target sequence in this assay (Q15910 whole entry): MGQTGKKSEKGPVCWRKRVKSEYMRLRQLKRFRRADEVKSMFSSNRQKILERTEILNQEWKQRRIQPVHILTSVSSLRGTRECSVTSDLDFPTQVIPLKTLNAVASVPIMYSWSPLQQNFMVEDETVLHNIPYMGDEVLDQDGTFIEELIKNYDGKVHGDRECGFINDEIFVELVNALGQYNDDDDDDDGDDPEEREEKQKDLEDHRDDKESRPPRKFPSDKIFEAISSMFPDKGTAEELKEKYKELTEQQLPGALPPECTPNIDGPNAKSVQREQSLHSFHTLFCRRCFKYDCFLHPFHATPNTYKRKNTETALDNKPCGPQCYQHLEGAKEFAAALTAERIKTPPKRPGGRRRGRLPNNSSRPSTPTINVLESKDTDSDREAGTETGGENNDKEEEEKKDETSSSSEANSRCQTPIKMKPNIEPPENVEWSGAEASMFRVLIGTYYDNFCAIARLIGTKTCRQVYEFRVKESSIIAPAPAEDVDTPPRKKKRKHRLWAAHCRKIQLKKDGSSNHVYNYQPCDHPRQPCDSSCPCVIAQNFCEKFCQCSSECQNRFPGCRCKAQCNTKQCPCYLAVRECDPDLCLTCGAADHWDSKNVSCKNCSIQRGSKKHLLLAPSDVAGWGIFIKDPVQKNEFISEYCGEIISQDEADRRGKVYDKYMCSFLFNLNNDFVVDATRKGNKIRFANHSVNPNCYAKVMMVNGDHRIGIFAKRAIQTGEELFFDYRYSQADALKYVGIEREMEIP
Target sequence in this assay (P40337 whole entry): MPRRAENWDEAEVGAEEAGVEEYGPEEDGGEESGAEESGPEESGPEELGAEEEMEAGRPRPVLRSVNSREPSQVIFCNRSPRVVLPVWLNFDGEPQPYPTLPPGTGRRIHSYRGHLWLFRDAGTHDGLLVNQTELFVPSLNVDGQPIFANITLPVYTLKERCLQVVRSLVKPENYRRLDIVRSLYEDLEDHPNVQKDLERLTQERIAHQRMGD

[2] = biological target: Histone-lysine N-methyltransferase, H3 lysine-79 specific (Homo sapiens) (UniProt Q8TEK3); assay: Inhibition of human DOT1L assessed as methyltransferase at 10 uM by radioisotope based MT HotSpot assay relative to control
How it was run: (§2)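 Radioisotope-based methyltransferase assay (MT HotSpot) run by a contract lab. Compound was tested at 10 μM against a panel of 20 methyltransferases, in duplicate. Values are means ± SD of two replicates.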

[3] = biological target: Histone-lysine N-methyltransferase 2A (Homo sapiens) (UniProt Q03164); assay: Inhibition of human MLL1 assessed as methyltransferase activity using Nucleosomes as substrate at 10 uM by radioisotope based MT HotSpot assay relative to control; how it was run: as §2
[4] = biological target: Histone-lysine N-methyltransferase NSD2 (Homo sapiens) (UniProt O96028); assay: Inhibition of human NSD2 assessed as methyltransferase activity using Nucleosomes as substrate at 10 uM by radioisotope based MT HotSpot assay relative to control; how it was run: as §2
[5] = biological target: Histone-lysine N-methyltransferase NSD3 (Homo sapiens) (UniProt Q9BZ95); assay: Inhibition of human NSD3 assessed as methyltransferase activity using Nucleosomes as substrate at 10 uM by radioisotope based MT HotSpot assay relative to control; how it was run: as §2
[6] = species: Homo sapiens; assay: Inhibition of human PRMT1 assessed as methyltransferase activity using Histone H4 /H4 (1-15)-Biotin as substrate at 10 uM by radioisotope based MT HotSpot assay relative to control; how it was run: as §2
[7] = biological target: Protein arginine N-methyltransferase 3 (Homo sapiens) (UniProt O60678); assay: Inhibition of human PRMT3 assessed as methyltransferase activity using Histone H3 as substrate at 10 uM by radioisotope based MT HotSpot assay relative to control; how it was run: as §2
[8] = biological target: Histone-arginine methyltransferase CARM1 (Homo sapiens) (UniProt Q86X55); assay: Inhibition of human PRMT4 assessed as methyltransferase activity using Histone H3 as substrate at 10 uM by radioisotope based MT HotSpot assay relative to control; how it was run: as §2
[9] = biological target: Protein arginine N-methyltransferase 7 (Homo sapiens) (UniProt Q9NVM4); assay: Inhibition of human PRMT7 assessed as methyltransferase activity using GST-GAR as substrate at 10 uM by radioisotope based MT HotSpot assay relative to control; how it was run: as §2
[10] = biological target: Protein arginine N-methyltransferase 8 (Homo sapiens) (UniProt Q9NR22); assay: Inhibition of human PRMT8 assessed as methyltransferase activity using Histone H4 as substrate at 10 uM by radioisotope based MT HotSpot assay relative to control; how it was run: as §2
[11] = biological target: Histone-lysine N-methyltransferase SETD7 (Homo sapiens) (UniProt Q8WTS6); assay: Inhibition of human SET7/9 assessed as methyltransferase activity using Core histone as substrate at 10 uM by radioisotope based MT HotSpot assay relative to control; how it was run: as §2
[12] = biological target: N-lysine methyltransferase KMT5A (Homo sapiens) (UniProt Q9NQR1); assay: Inhibition of human SET8 assessed as methyltransferase activity using Nucleosomes as substrate at 10 uM by radioisotope based MT HotSpot assay relative to control; how it was run: as §2
[13] = biological target: Histone-lysine N-methyltransferase SETD2 (Homo sapiens) (UniProt Q9BYW2); assay: Inhibition of human SETD2 assessed as methyltransferase activity using Oligo Nucleosomes as substrate at 10 uM by radioisotope based MT HotSpot assay relative to control; how it was run: as §2
[14] = biological target: Histone-lysine N-methyltransferase SUV39H1 (Homo sapiens) (UniProt O43463); assay: Inhibition of human SUV39H1 assessed as methyltransferase activity using Histone H3 as substrate at 10 uM by radioisotope based MT HotSpot assay relative to control; how it was run: as §2
[15] = biological target: T1, von Hippel-Lindau disease tumor suppressor/Histone-lysine N-methyltransferase EZH2; assay: PROTAC activity at VHL/EZH2 degradation in MLLr AML cell line human EOL1 cells assessed as protein degradation at 0.1 uM measured after 24 hrs by Western blot analysis; assay type: cell-based; how it was run: as §1
Target sequence in this assay (P40337 whole entry, looked up): as the sequence (P40337 whole entry) above
Target sequence in this assay (Q15910 whole entry, looked up): as the sequence (Q15910 whole entry) above

[16] = system: EOL1; assay: Anti-proliferative activity against human EOL1 cells assessed as cell viability measured after 5 days incubation by CCK-8 assay; assay type: functional, cell-based; conditions: EOL1, 120 h
How it was run: (§3)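 Cells plated at 3,000–10,000 per well and exposed to serial dilutions for 5 days at 37 °C. CCK-8 (1x) was added for 2–4 h, with absorbance read at 450 nm against a 690 nm reference. IC50 was taken from curve fits. Leukemia lines were grown in RPMI-1640, K562 in IMDM and MDA-MB-468 in DMEM, all with 10 % FBS. Values are means ± SD of two biological experiments (three for BT549 and MDA-MB-468).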

[17] = biological target: T1, von Hippel-Lindau disease tumor suppressor/Histone-lysine N-methyltransferase EZH2; assay: PROTAC activity at VHL/EZH2 degradation in human RS4-11 cells assessed as protein degradation at 0.1 uM measured after 24 hrs by Western blot analysis; assay type: cell-based; how it was run: as §1
Target sequence in this assay (P40337 whole entry, looked up): as the sequence (P40337 whole entry) above
Target sequence in this assay (Q15910 whole entry, looked up): as the sequence (Q15910 whole entry) above

[18] = system: RS4-11; assay: Anti-proliferative activity against human RS4-11 cells assessed as cell viability measured after 5 days incubation by CCK-8 assay; assay type: functional, cell-based; conditions: RS4-11, 120 h; how it was run: as §3
[19] = biological target: T1, von Hippel-Lindau disease tumor suppressor/Histone-lysine N-methyltransferase EZH2; assay: PROTAC activity at VHL/EZH2 degradation in human MDA-MB-468 cells assessed as protein degradation at 0.1 to 3 uM measured after 48 hrs by Western blot analysis; assay type: cell-based; conditions: dose 0.1-3 µM
How it was run: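 BT549 (RPMI-1640) and MDA-MB-468 (DMEM) cells were treated for 48 h. RIPA lysates (~10 μg) were immunoblotted for EZH2 with β-actin as loading control. Blots are representative of three biological experiments.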
Target sequence in this assay (P40337 whole entry, looked up): as the sequence (P40337 whole entry) above
Target sequence in this assay (Q15910 whole entry, looked up): as the sequence (Q15910 whole entry) above

[20] = system: MDA-MB-468; assay: Anti-proliferative activity against human MDA-MB-468 cells assessed as cell growth inhibition measured after 5 days incubation by CCK-8 assay; assay type: functional, cell-based; conditions: MDA-MB-468, 120 h; how it was run: as §3
[21] = system: BT-549; assay: Anti-proliferative activity against human BT-549 cells spheroid TNBC model assessed as decrease in cell viability at 2.5 to 20 uM by Cell Titer Glo 3D assay; assay type: functional, cell-based; conditions: dose 2.5-20 µM
How it was run: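 BT549 cells were coated with nanoshuttle (1 μL per 2000 cells, 24 h) and magnetically levitated in low-adhesion plates. They were grown 7 days at 37 °C until a single solid spheroid formed, then treated 5 d with compound or DMSO. Spheroid area was measured from images, and viability by CellTiter-Glo 3D. Data are means ± SD of three biological experiments, analysed by one-way ANOVA.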

[22] = Cmax in mouse at 50 mg/kg, ip measured after 4 hrs; assay type: ADME, organism-based; conditions: in vivo
[23] = Toxicity in mouse at 50 mg/kg, ip measured after 4 hrs; assay type: organism-based; conditions: in vivo
[24] = biological target: Histone-lysine N-methyltransferase SUV39H2 (Homo sapiens) (UniProt Q9H5I1); assay: Inhibition of human SUV39H2 assessed as methyltransferase activity using Histone H3 as substrate at 10 uM by radioisotope based MT HotSpot assay relative to control
Histone-lysine N-methyltransferase SUV39H2 (Homo sapiens), sequence (Q9H5I1 whole entry, looked up): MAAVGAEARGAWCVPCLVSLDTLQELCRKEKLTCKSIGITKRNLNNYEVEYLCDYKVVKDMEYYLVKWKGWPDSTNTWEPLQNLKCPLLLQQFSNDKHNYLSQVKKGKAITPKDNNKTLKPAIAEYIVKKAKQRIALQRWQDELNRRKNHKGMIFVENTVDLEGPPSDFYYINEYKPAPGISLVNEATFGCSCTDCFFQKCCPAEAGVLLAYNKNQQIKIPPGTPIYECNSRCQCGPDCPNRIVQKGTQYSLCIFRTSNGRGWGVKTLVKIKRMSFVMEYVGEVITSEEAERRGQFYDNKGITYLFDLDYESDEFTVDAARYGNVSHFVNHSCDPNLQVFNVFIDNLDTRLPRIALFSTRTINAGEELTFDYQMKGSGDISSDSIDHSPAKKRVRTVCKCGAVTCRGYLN

Protein arginine N-methyltransferase 3 (Homo sapiens), sequence (O60678 2-531 limits assumed): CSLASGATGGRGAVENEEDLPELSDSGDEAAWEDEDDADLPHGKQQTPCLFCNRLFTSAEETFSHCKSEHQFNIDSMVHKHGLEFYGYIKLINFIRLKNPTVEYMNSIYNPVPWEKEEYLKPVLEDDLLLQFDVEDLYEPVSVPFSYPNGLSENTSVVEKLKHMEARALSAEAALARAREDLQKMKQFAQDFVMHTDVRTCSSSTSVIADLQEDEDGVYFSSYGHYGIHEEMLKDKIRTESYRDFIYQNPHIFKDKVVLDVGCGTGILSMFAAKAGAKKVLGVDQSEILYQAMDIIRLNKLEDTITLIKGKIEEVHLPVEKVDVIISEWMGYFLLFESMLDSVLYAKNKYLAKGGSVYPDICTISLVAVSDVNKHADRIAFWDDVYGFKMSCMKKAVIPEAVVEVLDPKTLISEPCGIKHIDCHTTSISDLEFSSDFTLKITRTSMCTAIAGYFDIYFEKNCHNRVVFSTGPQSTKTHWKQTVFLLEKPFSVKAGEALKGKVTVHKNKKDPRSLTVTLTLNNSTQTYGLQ
Protein arginine N-methyltransferase 8 (Homo sapiens), sequence (Q9NR22 2-394 limits assumed): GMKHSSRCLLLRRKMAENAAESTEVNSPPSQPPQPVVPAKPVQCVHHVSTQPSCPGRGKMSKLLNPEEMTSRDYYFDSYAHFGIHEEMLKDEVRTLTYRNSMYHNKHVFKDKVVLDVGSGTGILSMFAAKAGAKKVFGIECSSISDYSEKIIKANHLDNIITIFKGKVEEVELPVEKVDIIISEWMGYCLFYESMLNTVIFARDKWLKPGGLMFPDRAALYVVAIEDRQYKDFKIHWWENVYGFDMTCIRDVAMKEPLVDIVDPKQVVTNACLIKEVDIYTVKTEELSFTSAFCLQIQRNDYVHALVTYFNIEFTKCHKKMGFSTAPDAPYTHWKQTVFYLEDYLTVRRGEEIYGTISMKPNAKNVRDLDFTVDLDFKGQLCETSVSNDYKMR
Histone-lysine N-methyltransferase SUV39H1 (Homo sapiens), sequence (O43463 whole entry): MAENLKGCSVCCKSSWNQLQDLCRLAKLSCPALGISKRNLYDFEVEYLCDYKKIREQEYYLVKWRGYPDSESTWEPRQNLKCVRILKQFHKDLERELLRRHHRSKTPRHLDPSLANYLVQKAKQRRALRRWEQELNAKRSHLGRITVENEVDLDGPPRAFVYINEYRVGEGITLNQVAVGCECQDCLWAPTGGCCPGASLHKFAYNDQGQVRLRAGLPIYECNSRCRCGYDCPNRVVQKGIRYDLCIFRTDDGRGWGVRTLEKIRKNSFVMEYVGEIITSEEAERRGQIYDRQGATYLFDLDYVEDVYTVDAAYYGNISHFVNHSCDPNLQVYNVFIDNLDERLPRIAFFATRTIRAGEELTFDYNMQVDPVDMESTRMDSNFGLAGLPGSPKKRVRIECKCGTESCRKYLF
N-lysine methyltransferase KMT5A (Homo sapiens), sequence (Q9NQR1 whole entry): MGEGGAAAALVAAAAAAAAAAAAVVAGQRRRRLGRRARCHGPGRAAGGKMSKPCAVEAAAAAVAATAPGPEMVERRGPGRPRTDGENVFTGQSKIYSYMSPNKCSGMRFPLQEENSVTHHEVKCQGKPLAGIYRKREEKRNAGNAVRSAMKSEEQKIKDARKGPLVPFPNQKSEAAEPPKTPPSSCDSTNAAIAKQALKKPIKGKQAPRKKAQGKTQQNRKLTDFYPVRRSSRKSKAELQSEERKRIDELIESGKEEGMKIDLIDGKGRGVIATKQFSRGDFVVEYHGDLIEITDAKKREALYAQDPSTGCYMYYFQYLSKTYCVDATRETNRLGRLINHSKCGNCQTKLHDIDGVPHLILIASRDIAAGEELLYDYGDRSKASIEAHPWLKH
Histone-arginine methyltransferase CARM1 (Homo sapiens), sequence (Q86X55 whole entry): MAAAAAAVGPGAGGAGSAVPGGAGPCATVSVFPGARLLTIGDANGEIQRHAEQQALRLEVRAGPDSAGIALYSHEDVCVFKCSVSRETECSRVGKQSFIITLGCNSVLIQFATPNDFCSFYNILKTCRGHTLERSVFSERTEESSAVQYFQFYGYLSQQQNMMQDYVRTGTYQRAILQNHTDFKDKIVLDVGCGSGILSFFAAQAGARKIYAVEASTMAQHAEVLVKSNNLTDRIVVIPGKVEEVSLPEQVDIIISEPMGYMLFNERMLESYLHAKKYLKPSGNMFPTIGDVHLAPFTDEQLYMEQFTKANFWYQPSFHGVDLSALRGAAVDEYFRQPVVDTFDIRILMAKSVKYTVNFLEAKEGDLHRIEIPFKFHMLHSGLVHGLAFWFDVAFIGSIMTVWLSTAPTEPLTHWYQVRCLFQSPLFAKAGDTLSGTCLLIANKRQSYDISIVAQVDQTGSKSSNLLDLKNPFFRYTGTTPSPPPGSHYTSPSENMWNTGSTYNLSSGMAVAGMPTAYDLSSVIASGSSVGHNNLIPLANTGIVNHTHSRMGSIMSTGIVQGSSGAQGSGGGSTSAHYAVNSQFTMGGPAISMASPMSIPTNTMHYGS
Protein arginine N-methyltransferase 7 (Homo sapiens), sequence (Q9NVM4 whole entry): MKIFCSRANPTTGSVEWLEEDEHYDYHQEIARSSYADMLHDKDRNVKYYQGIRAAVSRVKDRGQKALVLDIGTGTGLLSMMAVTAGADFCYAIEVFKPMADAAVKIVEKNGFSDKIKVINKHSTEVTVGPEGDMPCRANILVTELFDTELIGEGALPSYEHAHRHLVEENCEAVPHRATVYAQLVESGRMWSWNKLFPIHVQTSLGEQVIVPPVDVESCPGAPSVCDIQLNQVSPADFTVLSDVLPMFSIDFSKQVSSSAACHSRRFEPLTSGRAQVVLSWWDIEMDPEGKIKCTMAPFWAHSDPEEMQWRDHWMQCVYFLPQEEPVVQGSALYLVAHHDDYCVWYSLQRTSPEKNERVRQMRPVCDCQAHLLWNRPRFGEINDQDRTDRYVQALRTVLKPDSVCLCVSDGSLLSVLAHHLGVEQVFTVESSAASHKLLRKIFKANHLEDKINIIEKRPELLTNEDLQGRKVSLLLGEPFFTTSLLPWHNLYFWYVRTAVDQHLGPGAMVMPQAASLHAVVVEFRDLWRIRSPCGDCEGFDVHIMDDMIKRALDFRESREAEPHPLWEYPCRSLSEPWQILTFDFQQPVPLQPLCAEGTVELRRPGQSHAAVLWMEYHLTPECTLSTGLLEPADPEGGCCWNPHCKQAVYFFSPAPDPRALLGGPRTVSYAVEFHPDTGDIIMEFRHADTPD

- DC50 [1]: 34.4 nM
- inhibition [2]: < 50%
- inhibition [3]: < 50%
- inhibition [4]: < 50%
- inhibition [5]: < 50%
- inhibition [6]: < 50%
- inhibition [7]: < 50%
- inhibition [8]: < 50%
- inhibition [9]: < 50%
- inhibition [10]: < 50%
- inhibition [11]: < 50%
- inhibition [12]: < 50%
- inhibition [13]: < 50%
- inhibition [14]: < 50%
- Activity [15]: 100%
- Activity [17]: Active
- IC50 [18]: 410 nM
- Activity [19]: Active
- IC50 [20]: 450 nM
- Cmax [22]: 3.9 µM
- inhibition [24]: < 50%
SMILES: CCN(c1cc(-c2ccc(CN3CCN(CCC(=O)NCCCCCCCCCCC(=O)N[C@H](C(=O)N4C[C@H](O)C[C@H]4C(=O)NCc4ccc(-c5scnc5C)cc4)C(C)(C)C)CC3)cc2)cc(C(=O)NCc2c(C)cc(C)[nH]c2=O)c1C)C1CCOCC1
- IC50 [16]: 110 nM
- Activity [21]: Active
- Activity [23]: Non-Toxic
